From ChEMBL document CHEMBL4130355, “Development of a series of novel 4-anlinoquinazoline derivatives possessing quinazoline skeleton: Design, synthesis, EGFR kinase inhibitory efficacy, and evaluation of anticancer activities in vitro” (Eur J Med Chem, 2017)
Active and inactive are the calls of the source. The calls are words filed in the database; no cut-off is given here.

Columns and labels:
A549 [1] = assay: Antiproliferative activity against human A549 cells at 100 uM after 72 hrs by MTT assay relative to control; assay type: functional
Method in brief: (§1)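 MTT assay in triplicate wells. Cells (2 × 10^3/well) were attached 24 h, then treated at 0.1, 1, 10, 50 or 100 µM for 24, 48 or 72 h. MTT added for 4 h, SDS solubilisation, absorbance at 570/650 nm. Inhibition = 1 − (OD treated − blank)/(OD control − blank). Reported as mean ± SD of three independent experiments.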

HepG2 [2] = assay: Antiproliferative activity against human HepG2 cells at 1 uM after 72 hrs by MTT assay realtive to control; assay type: functional; method in brief: as §1
HepG2 [3] = assay: Induction of apoptosis in human HepG2 cells assessed as chromatin condensation at 2.5 to 20 uM after 48 hrs by Hoechst 33342/propidium iodide double staining based laser scanning confocal microscopy; assay type: functional, cell-based
Method in brief: (§2)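 HepG2 plated at 5.0 × 10^4 cells/well in DMEM with 10% FBS, 24 h at 37 °C, then treated 48 h (2.5–20 µM). After two ice-cold PBS washes, cells were stained with Hoechst 33342/PI mixed 1:1 for 30 min at 37 °C in the dark, washed three times, and imaged by laser scanning confocal microscopy at 200×.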

HepG2 [4] = assay: Cytotoxicity against human HepG2 cells at 5 uM after 48 hrs by LDH release assay (reference value: 100%); assay type: functional
Method in brief: (§3)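 HepG2 seeded at 1.0 × 10^5 cells/well, grown 24 h at 37 °C in 5% CO2, then dosed for 48 h. LDH in supernatant read on plate reader per kit. Maximal release (100% cytotoxicity) came from lysis with 2% (V/V) lysate for 1 h at 37 °C; medium-only cells served as natural release. Triplicate, three independent runs.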

HepG2 [5] = assay: Induction of apoptosis in human HepG2 cells assessed as viable cells at 5 uM after 48 hrs by Annexin V-FITC/propidium iodide double staining-based flow cytometry (reference value: 86.4%); assay type: functional; conditions: HepG2, 48 h, read-out: Activity
A549 [6] = assay: Antiproliferative activity against human A549 cells at 0.1 uM after 24 hrs by MTT assay relative to control; assay type: functional; method in brief: as §1
HepG2 [7] = assay: Induction of apoptosis in human HepG2 cells assessed as caspase-3 activity at 5 uM after 48 hrs by colorimetric assay relative to control; assay type: functional
Method in brief: (§4)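 After 48 h treatment, HepG2 were rinsed in ice-cold PBS and lysed 1–1.5 h on ice in buffer with 1% DTT. Lysate was spun at 10,000×g for 1 min at 4 °C; supernatant protein was measured by Bradford. Supernatant was mixed with 2× reaction buffer (1% DTT) plus caspase-3 chromogenic peptide substrate, held 4 h at 37 °C, and read at 405 nm.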

HepG2 [8] = assay: Induction of apoptosis in human HepG2 cells assessed as late apoptotic cells at 5 uM after 48 hrs by Annexin V-FITC/propidium iodide double staining-based flow cytometry (reference value: 4.3%); assay type: functional
HepG2 [9] = assay: Antiproliferative activity against human HepG2 cells at 100 uM after 24 hrs by MTT assay realtive to control; assay type: functional; method in brief: as §1
HepG2 [10] = assay: Induction of apoptosis in human HepG2 cells assessed as late apoptotic cells at 2.5 uM after 48 hrs by Annexin V-FITC/propidium iodide double staining-based flow cytometry (reference value: 4.3%); assay type: functional
MCF7 = assay: Antiproliferative activity against human MCF7 cells after 72 hrs by MTT assay; assay type: functional, cell-based; conditions: MCF7, 72 h
HepG2 [11] = assay: Induction of apoptosis in human HepG2 cells assessed as convoluted nuclei formation at 2.5 to 20 uM after 48 hrs by Hoechst 33342/propidium iodide double staining based laser scanning confocal microscopy; assay type: functional, cell-based; method in brief: as §2
[12] = target: T1, Epidermal growth factor receptor (Homo sapiens, UniProt P00533); assay type: cell-based, HEK293
HepG2 [13] = assay: Antiproliferative activity against human HepG2 cells at 1 uM after 24 hrs by MTT assay realtive to control; assay type: functional; method in brief: as §1
[14] = target: T1, Epidermal growth factor receptor; conditions: HEK293, at 0.01 µM
A549 [15] = assay: Antiproliferative activity against human A549 cells at 1 uM after 48 hrs by MTT assay relative to control; assay type: functional; method in brief: as §1
A549 [16] = assay: Antiproliferative activity against human A549 cells at 0.1 uM after 48 hrs by MTT assay relative to control; assay type: functional; method in brief: as §1
A549 [17] = assay: Antiproliferative activity against human A549 cells at 0.1 uM after 72 hrs by MTT assay relative to control; assay type: functional; method in brief: as §1
HepG2 [18] = assay: Induction of apoptosis in human HepG2 cells assessed as early apoptotic cells at 5 uM after 48 hrs by Annexin V-FITC/propidium iodide double staining-based flow cytometry (reference value: 8.7%); assay type: functional
[19] = target: T1, Epidermal growth factor receptor; conditions: HEK293, at 0.001 µM
HepG2 [20] = assay: Cell cycle arrest in human HepG2 assessed as accumulation at G0/G1 phase at 2.5 uM after 48 hrs by propidium iodide-staining based flow cytometry (reference value: 69.40%); assay type: functional
Method in brief: (§5)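 HepG2 cells at 5.0 × 10^5/well were grown 24 h, then treated at 0, 2.5, 5.0 or 10.0 µM for 48 h alongside medium-only wells. Cells fixed in 70% ice-cold ethanol for ≥24 h, treated with RNase A at 37 °C for 30 min, then stained with propidium iodide for 30 min at 4 °C in the dark. DNA content read by flow cytometry. Average of at least three experiments.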

HepG2 [21] = assay: Antiproliferative activity against human HepG2 cells at 100 uM after 48 hrs by MTT assay realtive to control; assay type: functional; method in brief: as §1
HepG2 [22] = assay: Cytotoxicity against human HepG2 cells at 40 uM after 48 hrs by LDH release assay (reference value: 100%); assay type: functional; method in brief: as §3
HepG2 [23] = assay: Induction of apoptosis in human HepG2 cells assessed as early apoptotic cells at 2.5 uM after 48 hrs by Annexin V-FITC/propidium iodide double staining-based flow cytometry (reference value: 8.7%); assay type: functional
HepG2 [24] = assay: Induction of apoptosis in human HepG2 cells assessed as caspase-3 activity at 10 uM after 48 hrs by colorimetric assay relative to control; assay type: functional; method in brief: as §4
HepG2 [25] = assay: Antiproliferative activity against human HepG2 cells at 10 uM after 72 hrs by MTT assay realtive to control; assay type: functional; method in brief: as §1
SH-SY5Y = assay: Antiproliferative activity against human SH-SY5Y cells after 72 hrs by MTT assay; assay type: functional, cell-based
HepG2 [26] = assay: Cell cycle arrest in human HepG2 assessed as accumulation at G0/G1 phase at 10 uM after 48 hrs by propidium iodide-staining based flow cytometry (reference value: 69.40%); assay type: functional; method in brief: as §5
HepG2 [27] = assay: Antiproliferative activity against human HepG2 cells after 48 hrs by MTT assay; assay type: functional, cell-based; conditions: HepG2, 48 h
Method in brief: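 MTT read-out. Cells seeded at 2 × 10^3/well, attached 24 h at 37 °C in 5% CO2, then exposed to 0.1–100 µM for 24, 48 or 72 h. MTT for 4 h, formazan dissolved in 10% SDS/NH4Cl for 10 h, absorbance at 570 nm corrected at 650 nm. % inhibition computed against untreated and blank wells. IC50 is the mean of at least three independent experiments.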

T1 sequence (P00533 whole entry): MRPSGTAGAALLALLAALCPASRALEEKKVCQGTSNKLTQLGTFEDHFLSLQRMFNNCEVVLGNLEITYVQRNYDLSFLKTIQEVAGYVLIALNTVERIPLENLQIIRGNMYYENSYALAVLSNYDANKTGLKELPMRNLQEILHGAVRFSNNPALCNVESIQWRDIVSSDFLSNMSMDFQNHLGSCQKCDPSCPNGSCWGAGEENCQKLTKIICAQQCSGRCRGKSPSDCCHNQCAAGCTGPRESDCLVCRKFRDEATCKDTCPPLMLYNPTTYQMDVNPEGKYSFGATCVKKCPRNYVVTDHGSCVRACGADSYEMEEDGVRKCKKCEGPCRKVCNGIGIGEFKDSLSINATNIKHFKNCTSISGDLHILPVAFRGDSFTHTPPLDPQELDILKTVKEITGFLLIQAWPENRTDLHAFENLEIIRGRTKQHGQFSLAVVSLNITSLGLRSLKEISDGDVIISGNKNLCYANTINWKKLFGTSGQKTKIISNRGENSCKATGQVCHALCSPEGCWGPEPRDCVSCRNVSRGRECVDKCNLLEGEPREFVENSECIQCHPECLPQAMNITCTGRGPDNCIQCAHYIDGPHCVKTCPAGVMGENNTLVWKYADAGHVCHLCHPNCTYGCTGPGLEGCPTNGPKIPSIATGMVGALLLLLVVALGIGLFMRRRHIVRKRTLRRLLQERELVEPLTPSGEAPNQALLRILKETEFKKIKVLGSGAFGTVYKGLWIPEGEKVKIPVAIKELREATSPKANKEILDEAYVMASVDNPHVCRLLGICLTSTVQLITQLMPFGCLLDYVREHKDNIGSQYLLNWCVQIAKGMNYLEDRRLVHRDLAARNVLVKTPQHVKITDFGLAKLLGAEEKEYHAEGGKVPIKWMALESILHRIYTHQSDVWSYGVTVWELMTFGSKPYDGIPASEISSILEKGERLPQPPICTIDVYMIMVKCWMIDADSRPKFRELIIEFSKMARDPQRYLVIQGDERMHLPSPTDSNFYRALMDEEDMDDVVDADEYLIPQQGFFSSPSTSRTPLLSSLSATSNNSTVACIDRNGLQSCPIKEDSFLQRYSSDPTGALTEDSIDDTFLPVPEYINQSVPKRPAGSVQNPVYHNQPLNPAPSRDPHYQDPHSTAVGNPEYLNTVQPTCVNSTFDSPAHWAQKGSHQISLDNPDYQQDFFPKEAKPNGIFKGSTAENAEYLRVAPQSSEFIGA

COc1cc2c(Nc3ccc(C#N)cc3)ncnc2cc1OCCCN1CCC(c2ccccc2)CC1
Activity (A549 [1]): 95.5% | Activity (HepG2 [2]): 13.7% | Activity (HepG2 [3]): Active | Activity (HepG2 [4]): 50.11% | viability at 5 µM (HepG2 [5]): 17.3% | Activity (A549 [6]): 0.8% | Activity (HepG2 [7]): 145% | Activity (HepG2 [8]): 2% | Activity (HepG2 [9]): 101% | Activity (HepG2 [10]): 3.8% | IC50 (MCF7): 9.8 µM | Activity (HepG2 [11]): Active | IC50 [12]: 0.00362 µM | Activity (HepG2 [13]): 7.9% | inhibition [14]: 61.8% | Activity (A549 [15]): 2.9% | Activity (A549 [16]): 1.3% | Activity (A549 [17]): 5% | Activity (HepG2 [18]): 80.7% | inhibition [19]: 46.2% | Activity (HepG2 [20]): 67.07% | Activity (HepG2 [21]): 102% | Activity (HepG2 [22]): 41.17% | Activity (HepG2 [23]): 48.6% | Activity (HepG2 [24]): 198% | Activity (HepG2 [25]): 63.6% | IC50 (SH-SY5Y): 7.77 µM | Activity (HepG2 [26]): 60.72% | IC50 (HepG2 [27]): 9.56 µM
